MC4R antag cAMP: blocks human MC4R cAMP signaling. inhibition, % at 6.5 µM. MC4R-expressing cells, MTII-stimulated cAMP, LANCE TR-FRET. P32245. 360,000 tested, 0.48% active;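 active = inhibition above its plate's cutoff, the mean of tested wells on that plate plus 3 SD, cut at about 29% in these data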;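 also: 0% = Melanotan II alone and 100% = Melanotan II plus saturating MCL0020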
Target sequence (P32245 whole entry, looked up): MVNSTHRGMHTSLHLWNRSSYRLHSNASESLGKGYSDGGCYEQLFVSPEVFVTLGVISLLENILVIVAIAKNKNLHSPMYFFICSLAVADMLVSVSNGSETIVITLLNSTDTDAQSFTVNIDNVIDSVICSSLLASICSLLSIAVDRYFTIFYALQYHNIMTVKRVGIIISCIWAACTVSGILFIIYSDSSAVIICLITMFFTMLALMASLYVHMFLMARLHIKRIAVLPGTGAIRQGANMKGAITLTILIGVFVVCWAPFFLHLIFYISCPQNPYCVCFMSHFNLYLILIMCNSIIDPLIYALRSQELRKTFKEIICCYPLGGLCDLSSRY
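Assay system: human MC4R-expressing U2OS cells; reagent: Melanotan II stimulation of cells; dosing: 6.5 µM single dose; timing: compound 30 min, challenge 1 h, detection 1 h; signal: TR-FRET cAMP assay; replicates: one well per compound, no replicates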
MC4R barr agon: agonists of human melanocortin 4 receptor (MC4R) beta-arrestin; activation, % at 8.9 µM; U2OS MC4R beta-arrestin complementation, luminescence; percent of melanotan II response, DMSO zero; 360,000 tested, 0.98% active; P32245;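 active = activation above a per-plate cutoff, the mean activation of sample wells on that plate plus 3 SD, cut at about 8% in these data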
SMARCA2 act: SMARCA2 function activation, primary screen. MG213 cells, MMTV-luciferase reporter, dexamethasone, overnight. activation, % at 9.1 µM. 370,000 tested, 1% active. AID 652017; in the data active = activation above about 7.8%;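 also: 0% = vehicle wells and 100% = reference activator wells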
F508del corr: correctors of CFTR F508del function in bronchial epithelial cells; CFBE cells, YFP halide quenching; stimulated with forskolin plus potentiator P3; % fluorescence drop versus neutral controls; activity (quench increase), % at 7.58 µM; 350,000 tested, 0.36% active;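 active = mean added fluorescence quench of at least 8% versus neutral control, with both replicates also reaching 8%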;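 also: cells transiently co-express mutant CFTR-F508del with the halide-sensitive YFP; corrector assay measuring rescue of mutant channel to the surface after 24 h compound exposure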
SMARCA2 conf: confirmation of SMARCA2 (BRM) function activators; shares compounds with SMARCA2 act; 3,500 tested, 30% active; activation, % at 9.1 µM; MG213 cells, MMTV-luciferase with dexamethasone, luminescence, overnight; MG213 cells expressing E1A, Rb sequestered; DMSO wells 0%, reference activator 100%;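 active = activation above its plate's cutoff, the mean activation of tested wells plus 3 SD, cut at about 7.9% in these data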
GAL4-VP16 Luc: GAL4-VP16 reporter activation counter-screen. HEK293 GAL4-VP16 pG5luc reporter, luciferase luminescence; scaled: DMSO wells 0%, SAHA wells 100%. 3,500 tested, 41% active. AID 686939. shares compounds with SMARCA2 act. activation, % at 9.1 µM;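 active = activation above the solvent-only control well mean plus 3 SD, averaged across control plates, cut at about 5.2% in these data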
* marks the source's active call; other numbers are inactive results; nt = no result given. Hits are enriched below; roughly 2.1% of the tested compounds scored in any of these assays.

SMILES	MC4R antag cAMP	MC4R barr agon	SMARCA2 act	F508del corr	SMARCA2 conf	GAL4-VP16 Luc
Cc1ccc(C(=O)Nc2ccc(F)cc2)cc1NC1=NC2CS(=O)(=O)CC2S1 (configuration not stated)	4.8	0.5	9.8*	-1.7	-5.2	1.5
COc1ccc(N2CC(=O)N(c3ccccc3)C2=S)cc1	7.3	-0.1	11.2*	nt	8.7*	1.3
COc1cc(/C=N/NC(=S)NC2CC3CCC2C3)ccc1O (configuration not stated)	-5.3	-0.3	9.4*	-2.6	7.1	3.2
CC(C)CC#Cc1ccc2c(c1)O[C@H](CN(C)C(=O)Cc1cccnc1)[C@H](C)CN([C@H](C)CO)S2(=O)=O	nt	nt	nt	-0.7	nt	nt
O=C(Nc1nc2ncccn2c1-c1ccccc1)C1CC1	nt	nt	-0.7	nt	nt	nt
Cc1csc(=O)n1CC(=O)Nc1ccc(C(C)C)cc1	7.4	1.0	8.0*	0.9	-1.3	5.4*
CCN(CC)CCCNc1nc2ccccc2c2nc(-c3ccncc3)nn12	11.2	-0.6	22.8*	15.0*	35.2*	0.4
CCOc1ccccc1NC(=O)c1oc2ccccc2c1NC(=O)C1CC1	6.2	-2.5	-1.7	7.6	nt	nt
COc1ccc2oc(C(=O)OCC(=O)Nc3ccc(NC(C)=O)cc3)c(C)c2c1	0.8	4.5	1.3	-6.5	nt	nt
CCOC(=O)C1CCCN(C(=O)c2ccc(OC)cc2OC)CC1 (configuration not stated)	15.8	-0.6	10.3*	-1.8	0.8	-0.5
C/C=C/c1ccc([C@@H]2[C@H](CO)N3C(=O)CN(Cc4ccc(F)cc4)C[C@@H]23)cc1	nt	nt	nt	1.7	nt	nt
NC(=O)c1ccc(N=Cc2ccc([N+](=O)[O-])s2)cc1	-1.4	-2.4	8.9*	nt	-13.0	4.7
O=C(COC(=O)c1ccc(Cl)c(S(=O)(=O)N2CCCCC2)c1)NC1CCCCC1	11.8	1.1	14.6*	nt	1.9	-1.4
CN1[C@H](C(=O)NC2CCC2)[C@@H](CO)[C@@H]2Cn3c(ccc(/C=C/c4ccccc4)c3=O)[C@@H]21	nt	nt	nt	-0.8	nt	nt
Cc1nnc(NC(=O)c2ccc3c(c2)OCO3)s1	4.2	-3.0	10.3*	-1.0	7.0	9.5*
Cc1cc(C)cc(OCC(=O)Nc2cccc(-c3nc4ncccc4o3)c2)c1	-3.6	1.2	8.6*	-2.8	-0.7	1.5
COc1ccc(NC(=O)N(C)C[C@@H]2Oc3ccc(NC(=O)c4ccncc4)cc3C(=O)N([C@@H](C)CO)C[C@H]2C)cc1	nt	nt	nt	1.2	nt	nt
CCOC(=O)C1(C)Oc2ccccc2C(C(=O)OC)=C1C(=O)OC (configuration not stated)	3.2	-1.9	1.4	0.7	nt	nt
C[C@@H]1CN([C@H](C)CO)C(=O)Cc2cc(NS(=O)(=O)c3ccc(F)cc3)ccc2O[C@@H]1CN(C)Cc1ccc(C(=O)O)cc1	nt	nt	nt	0.4	nt	nt
CCOC(=O)C1CCN(C(=O)c2ccc(OC)cc2OC)CC1	16.5	-0.5	-1.1	nt	nt	nt
CCN(CC)C(=O)C1=C(C)N(Cc2ccc(F)cc2)C(=O)C(CC(=O)NCc2ccco2)C1 (configuration not stated)	5.7	0.8	8.4*	-4.8	-5.9	0.7
Cn1c(C(=O)OCC(=O)NCc2ccco2)cc2sccc21	-2.9	-0.4	14.3*	3.3	1.3	1.8
N#Cc1ccc(/C=C\c2nccc3c2[nH]c2ccccc23)cc1	7.7	3.9	9.9*	-0.4	10.2*	-1.5
Cc1ccc2nc(N3C(=O)C(O)=C(C(=O)c4ccco4)C3c3cccs3)sc2c1 (configuration not stated)	2.0	-0.5	11.6*	nt	2.0	10.3*
Cc1cc(C)cc(N=Cc2ccc([N+](=O)[O-])s2)c1	-5.3	-1.5	-0.7	nt	nt	nt
SMILES	MC4R antag cAMP	MC4R barr agon	SMARCA2 act	F508del corr	SMARCA2 conf	GAL4-VP16 Luc
CCCC(=O)Nc1ccc2c(c1)OC[C@H](C)N(C(=O)c1ccncc1)C[C@@H](C)[C@H](OC)CN(C)C2=O	nt	nt	nt	1.0	nt	nt
O=C(Nc1ccc2c(c1)oc1ccccc12)c1ccc2c(c1)OCO2	5.0	-0.2	8.9*	nt	7.1	-0.7
COc1cc(OC)c2c(c1)O/C(=C\c1ccccc1)C2=O	-1.8	-1.7	10.9*	1.6	7.0	9.4*
CC(C)(C)c1ccc(C(=O)NC(=S)Nc2ccc(N3CCOCC3)cc2)cc1	5.6	1.4	-1.6	nt	nt	nt
COC(=O)Cc1csc(Nc2ccccc2)n1	3.4	-2.0	8.4*	nt	6.2	4.5
COCCN(C(=O)c1ccccc1OC1CCN(S(C)(=O)=O)CC1)C(C)C	2.1	-1.5	8.1*	-1.7	-0.4	1.0
CCC(=O)N1CC[C@@H]2[C@H](CO)Nc3ccc(-c4cccc(C#N)c4)cc3[C@@H]21	nt	nt	nt	-0.6	nt	nt
CN1C(=O)c2cc(NC(=O)C3CCCCC3)ccc2OC[C@@H]2O[C@@H](CC(=O)NCc3ccccc3F)CC[C@H]21	nt	nt	nt	-1.4	nt	nt
COc1cccc(N=c2oc3ccccc3cc2-c2nc3ccccc3[nH]2)c1	5.1	0.6	5.3	nt	nt	nt
C/C=C/c1ccc2c(c1)O[C@H](CN(C)C(=O)Nc1cccc(F)c1)[C@H](C)CN([C@@H](C)CO)S2(=O)=O	nt	nt	nt	4.4	nt	nt
COCc1nnc(NC(=O)c2sc3ccccc3c2Cl)s1	4.0	-0.7	9.8*	nt	16.8*	7.5*
CC(=O)NCCc1cc2ccc(C)c(C)c2[nH]c1=O	4.3	-0.6	8.3*	1.6	-1.3	0.7
COc1ccc(S(=O)(=O)N(C)C[C@H]2Oc3ccc(NC(=O)c4ccncc4)cc3CC(=O)N([C@H](C)CO)C[C@H]2C)cc1	nt	nt	nt	-1.8	nt	nt
C[C@@H]1CN([C@H](C)CO)C(=O)CCCn2cc(nn2)CO[C@@H]1CN(C)S(=O)(=O)c1cccs1	nt	nt	nt	4.1	nt	nt
O=C(COC(=O)Cn1nnc2ccccc21)NC1CCCC1	13.6	-0.5	9.9*	0.3	0.6	0.9
COc1ccc(N=c2oc3ccc(OC)cc3cc2-c2nc3ccccc3[nH]2)cc1	6.6	1.1	13.9*	nt	2.8	9.9*
COc1ccc(NC2CCCN(C(=O)CN3C(=O)c4ccccc4C3=O)C2)cc1OC (configuration not stated)	4.0	-1.3	8.0*	0.7	-5.0	1.0
O=C(Nc1ccccc1O)C(c1ccccc1)c1ccccc1	-1.4	1.5	-5.3	3.5	nt	nt
CCc1cccc2c(C(=O)CN3C(=O)NC4(CCCCCC4)C3=O)c[nH]c12	6.0	-0.2	10.9*	1.8	12.5*	1.3
COc1ccc2c(c1)CC/C(=C\c1ccc(C)o1)C2=O	3.6	0.4	10.6*	-8.9	18.2*	13.7*
